Compound activity deposited in PubChem by The Scripps Research Institute Molecular Screening Center.
Rows were chosen to be rich in hits. Some 1.6% of all compounds tested hit in one or more screens of this group.
Rev-RRE block – HIV-1 Rev-RRE binding inhibitors, primary screen, biochemical, FRET, protein-RNA interaction; hit rate 0.79% among 97,000; Rev peptide-RRE RNA binding; inhibition, % at 8 µM;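 active = inhibition above the screen-wide mean plus 3 SD, cut at about 35% in these data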;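 also: 0% = median DMSO wells and 100% = median Neomycin B control wells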
Target sequence (P05866 whole entry, looked up): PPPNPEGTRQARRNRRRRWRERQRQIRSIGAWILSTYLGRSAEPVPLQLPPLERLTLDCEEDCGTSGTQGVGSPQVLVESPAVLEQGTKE
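Material: labelled RRE RNA duplex and labelled Rev peptide / Buffer or medium: HEPES pH 7.5 salt buffer with EDTA / Compound dosing: single point, 8 µM final nominal compound concentration / Benchmarks: DMSO low control, neomycin B high control / Timing: 5 min preincubation and 15 min binding, 25 °C / Technique: FRET fluorescence readout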
GALR2 antag – GALR2 antagonists in receptor-expressing cells, primary screen; Galanin receptor type 2 (Homo sapiens), O43603; hit rate 0.39% among 140,000; inhibition, % at 4 µM; AID 828, 2007; antagonist mode; in the data active = inhibition above about 27%;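 also: cells stimulated with galanin 1-16 at roughly its EC80; 0% = agonist challenge control and 100% = basal control without agonist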
Target sequence (O43603 whole entry, looked up): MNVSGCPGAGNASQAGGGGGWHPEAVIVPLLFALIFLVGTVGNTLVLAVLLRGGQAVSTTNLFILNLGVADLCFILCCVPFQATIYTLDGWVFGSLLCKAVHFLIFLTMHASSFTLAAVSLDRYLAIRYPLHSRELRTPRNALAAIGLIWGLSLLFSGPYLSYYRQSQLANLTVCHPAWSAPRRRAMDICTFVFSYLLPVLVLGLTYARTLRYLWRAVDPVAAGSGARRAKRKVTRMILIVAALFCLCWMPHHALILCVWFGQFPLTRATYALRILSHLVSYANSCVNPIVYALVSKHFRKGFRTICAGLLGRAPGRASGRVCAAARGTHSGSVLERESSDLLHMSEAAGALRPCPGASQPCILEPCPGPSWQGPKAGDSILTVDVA
S1P2 agonist – S1P2 receptor agonists, primary screen, cell-based; Sphingosine 1-phosphate receptor 2 (Homo sapiens), O95136; S1P2-expressing cell line, agonist reporter read-out; activation, % at 4.5 µM; hit rate 0.46% among 97,000; in the data active = activation above about 16%;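 also: 0% = vehicle low control and 100% = maximal reference agonist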
GALR2 ag – GALR2 receptor agonists, primary screen, cell-based; Galanin receptor type 2 (Homo sapiens), O43603; GALR2-expressing cells, agonist activation read-out; activation, % (no concentration beside the values); hit rate 0.48% among 140,000; AID 803, 2007; in the data active = activation above about 5%, passing the limit was not always enough;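 also: 0% = vehicle buffer wells and 100% = reference agonist at full effect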
S1P2 blocker – human S1P2 receptor antagonists, primary screen, cell-based; inhibition, % at 5 µM; cell-based S1P2 antagonist assay, inhibition at 5 uM; hit rate 0.21% among 97,000; Sphingosine 1-phosphate receptor 2 (Homo sapiens), O95136; AID 736, 2007; in the data active = inhibition above about 45%;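 also: CRE beta-lactamase reporter cells expressing human S1P2 stimulated with S1P; 0% = agonist at EC80 alone and 100% = agonist plus reference antagonist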
GALR2 ag confirm – GALR2 agonists, retest of hits, confirmation, cell-based. AID 864, 2007. GALR2-expressing cells, agonist activation. hit rate 10% among 460. shares compounds with GALR2 ag. activation, % at 5.6 µM; in the data active = activation above about 8.4%;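 also: 0% = buffer-only vehicle wells and 100% = full reference agonist response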
BLA activ ctr – activators of NFAT-driven beta-lactamase reporter, confirmation, counter-screen for GALR2 agonist project, CHO NFAT-bla cells, FRET readout; shares compounds with GALR2 ag; beta-lactamase FRET activation; hit rate 10% among 460; activation, % at 5.6 µM;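 active = activation above the screen-wide mean activation plus 3 SD, cut at about 8% in these data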;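 also: 0% = DMSO with PBS wells and 100% = thapsigargin positive control wells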
The depositor's hits bear a star; . = no result given; ! = repeats disagree; [ ] = another dose, or the depositor's remark.

SMILES	Rev-RRE block	GALR2 antag	S1P2 agonist	GALR2 ag	S1P2 blocker	GALR2 ag confirm	BLA activ ctr
Cc1ccccc1Nc1nc(-c2sc(NC(=O)c3ccccc3)nc2C)cs1	9	0	-12	19*	-10	-1	-3
COCCOC(=O)c1c(C)oc2ccc(OC(=O)c3c(OC)cccc3OC)cc12	6	-13	0	1	13	.	.
Cc1cc2oc(=O)cc(CN3CCN(S(=O)(=O)c4cccs4)CC3)c2cc1C	.	12	.	-2	.	.	.
CCCCc1cc(O)c(CCCC)c(O)c1	3	-27	-2	9.8*	15	12*	27*
Cc1ccc(-c2nnn(CCC(=O)N3CCCCC3C)n2)cc1 (stereo unspecified)	6	-10	-6	3	1	.	.
Cc1ccc(C)c(N2CCN(c3ccc(N4C(=O)COCC4=O)cc3[N+](=O)[O-])CC2)c1	.	8	.	-1	.	.	.
Cc1sc2ncnc(NCc3ccco3)c2c1C	8	6	-3	0	-9	.	.
O=C(NCCc1ccccc1)C(=O)N/N=C/c1ccccc1C(F)(F)F	18	-4	-5	10	-1	-1	-1
NC(N)=NS(=O)(=O)c1ccc(NC(=S)NC(=O)c2sc3ccccc3c2Cl)cc1	.	3	.	0	.	.	.
CCOC(=O)c1cc2cc3ccccc3cc2[nH]1	4	4	15	22*	15	4	11*
COc1ccc(C2=NOC(C(=O)NCc3ccc(F)cc3)C2)cc1OC (stereo unspecified)	10	8	2	10	-14	1	-1
CCN1C(=O)C2(C(C#N)=C(N)Oc3n[nH]c(-c4ccc(Cl)cc4)c32)c2ccccc21 (stereo unspecified)	11	1	-2	0	-5	.	.
COc1ccc(-c2n[nH]c(C)c2-c2cc(OC)ccc2O)cc1	4	-10	-3	9	-5	0	1
CCOc1cc(NC(=O)C2CCCCC2)c(OCC)cc1NC(=O)c1ccco1	13	-13	-3	32*	-26	0	0
Cc1cccc(NC(=O)C2CCCN(S(=O)(=O)c3cccc4nsnc34)C2)n1 (stereo unspecified)	4	-10	-1	11*	11	-1	-1
Cc1ccc(-c2nn(CC(N)=O)c(=O)c3ccccc23)cc1S(=O)(=O)N(C)C	2	-1	-6	34*	-5	0	-1
CCOC(=O)c1ccc(NC(=S)N2CCSC2c2ccc(Br)cc2)cc1 (stereo unspecified)	.	-2	.	17*	.	17*	38*
O=C(Cc1ccccc1)NC(NCCc1ccccc1)C(Cl)(Cl)Cl (stereo unspecified)	10	-7	-8	-1	8	.	.
CCOCCCNC(=O)C1CC(=O)N(C2CCCC2)C1 (stereo unspecified)	4	-13	-1	28*	-11	-1	-3
COc1ccccc1Nc1ncnc2nc[nH]c12	4	3	0	-2	-9	.	.
COc1ccc(C2C(C#N)=C(C)NC3=C2C(=O)c2ccccc23)cc1 (stereo unspecified)	5	17	-4	-3	3	.	.
O=C(CSc1ccccc1)NCCSCc1ccccc1	.	2	.	-1	.	.	.
O=C(NCc1ccc(F)cc1)C(=O)Nc1nc(C23CC4CC(CC(C4)C2)C3)cs1	.	-12	.	-1	.	.	.
CCc1cc2c(CN3CCN(CCO)CC3)cc(=O)oc2cc1O	12	-3	4	11	11	1	4
Cc1csc(NC(=O)c2cc3c(s2)-c2ccccc2OC3)n1	7	4	-1	9	-6	3	6
SMILES	Rev-RRE block	GALR2 antag	S1P2 agonist	GALR2 ag	S1P2 blocker	GALR2 ag confirm	BLA activ ctr
COC(=O)Cn1c(=NC(=O)c2ccc(OC)c(OC)c2)sc2cc(OC)ccc21	.	2	.	3	.	.	.
Cn1/c(=N/N=C/c2ccc([N+](=O)[O-])cc2)sc2ccccc21	58*	11	-4	-2	24	.	.
Cc1ccc2nc(-c3ccccc3Cl)cc(C(=O)Nc3cc(C)on3)c2c1	13	-5	-1	17*	3	0	0
N#CC1=C(N)Oc2n[nH]c(-c3ccccc3)c2C12C(=O)Nc1ccccc12 (stereo unspecified)	.	14	.	11*	.	-1	-3
CCC(C)n1c(SCc2ccccc2)nc2ccsc2c1=O (stereo unspecified)	.	-22	.	2	.	.	.
O=S1(=O)C[C@H]2NC(=S)N(c3ccccc3)[C@H]2C1	.	6	.	-1	.	.	.
c1ccc(-c2cn3nc(-c4ccccc4)c(-c4ccccc4)nc3n2)cc1	98*[fluorescence artefact?]	19	-1	9	31	2	0
Cc1ccc(C)c(NC(=O)/C(C#N)=C/c2cn(CC(=O)NCc3ccco3)c3ccccc23)c1	.	-9	.	70*	.	27*	27*
COc1cccc(C2CC3(CC(C)(C)NC(=S)N3)Oc3cc(O)ccc32)c1 (stereo unspecified)	.	1	.	0	.	.	.
CS(=O)(=O)c1ccc2nc(NC(=O)Nc3ccc(Cl)c(Cl)c3)sc2c1	.	0	.	-1	.	.	.
Cc1ccc(-n2nc3cc(C)c(N)cc3n2)cc1	-1	9	3	10	-17	2	4
O=C(Nc1ccccc1-c1ccccc1)c1ccc(Br)o1	9	-12	2	13*	-20	0	-1
CCS(=O)(=O)N1CCN(c2cccc(C)c2C)CC1	2	-5	-6	17*	8	-1	-2
CS(=O)(=O)NCCCNc1ccc(Cl)cc1[N+](=O)[O-]	8	-2	-4	58*	1	-1	-1
Cn1c(=O)c2ncn(CC(=O)Nc3ccc4c5c(cccc35)CC4)c2n(C)c1=O	46*	-3	-6	0	3	.	.
CCc1ccc(NC(=O)CSc2nnc(CC)c(CC)n2)cc1	11	-7	-2	22*	-33	-1	-4
CC1(C)C=C(c2ccc(C=O)s2)CC(C)(C)N1C=O	.	3	.	14*	.	-1	0
Cc1ccc(S(=O)(=O)Cn2nnnc2C(c2ccccc2)N2CCN(c3ncccn3)CC2)cc1 (stereo unspecified)	4	-1	-7	0	-6	.	.
Cc1ccc2nc(SCC(=O)N(CC(C)C)c3c(N)n(CC(C)C)c(=O)[nH]c3=O)[nH]c2c1	3	-6	3	40*	-14	-1	-2
CCOC(=O)CN(Cc1sccc1C)C(=O)Nc1ccc(OC)cc1OC	.	3	.	-1	.	.	.
CCN(CC)c1ccc(NC(=O)Cn2c(C(C)NC(=O)c3ccccc3)nc3ccccc32)cc1 (stereo unspecified)	.	-13	.	11*	.	-1	-3
COc1ccc2oc(=O)c(/C(C)=N/NC(=O)c3ccncc3)cc2c1	.	-3	.	-1	.	.	.
CNc1nc2[nH]c(=O)c3c(c2s1)OC(N)=C(C#N)C3c1ccccc1 (stereo unspecified)	.	0	.	0	.	.	.
